{"source": "ChEMBL document CHEMBL4330170", "about": "“Acidiphilamides A-E, Modified Peptides as Autophagy Inhibitors from an Acidophilic Actinobacterium, Streptacidiphilus rugosus” (J Nat Prod, 2019)", "key": {"HeLa [1]": {"test_system": "HeLa", "test": "Effect on polyubiquitin conjugate protein expression in human HeLa cells at 100 to 200 uM after 4 to 12 hrs by immunoblot analysis", "format": "functional, cell-based", "how_it_was_run": "(§1)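 HeLa cells grown in DMEM with 10% FBS, 2 mM glutamine and penicillin/streptomycin, preincubated overnight, then exposed to compound at the indicated final concentrations for 4, 8 or 12 h. Whole-cell RIPA lysates run on SDS-PAGE, transferred to PVDF, blocked in 5% nonfat milk, probed with anti-LC3, anti-SQSTM1, anti-Ub, anti-α3 or anti-β-actin, HRP secondary, ECL detection.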"}, "HeLa [2]": {"test_system": "HeLa", "test": "Inhibition of autophagic flux in human HeLa cells assessed as increase in LC3-2 level after 4 to 12 hrs by immunoblot analysis", "format": "functional, cell-based", "how_it_was_run": "as §1"}, "HeLa [3]": {"test_system": "HeLa", "test": "Effect on p62/SQSTM1 protein expression in human HeLa cells at 100 to 200 uM after 4 to 12 hrs by immunoblot analysis", "format": "functional, cell-based", "how_it_was_run": "as §1"}, "HeLa [4]": {"test_system": "HeLa", "test": "Effect on proteasome subunit alpha-3 protein expression in human HeLa cells at 100 to 200 uM after 4 to 12 hrs by immunoblot analysis", "format": "functional, cell-based", "how_it_was_run": "as §1"}, "HeLa [5]": {"test_system": "HeLa", "test": "Inhibition of autophagic flux in human HeLa cells assessed as DQ-BSA quenching at 200 uM after 4 hrs by DAPI staining based fluorescence microscopic method", "format": "functional, cell-based", "how_it_was_run": "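HeLa cells on glass coverslips loaded with self-quenching BODIPY–BSA (DQ-BSA, 10 μg/mL) for 1 h, PBS-washed, then exposed to DMSO, EBSS or compound (200 μM) for 4 h. Fixed in 4% paraformaldehyde/PBS 15 min, mounted with DAPI-containing medium. Dequenched DQ-BSA puncta in autolysosomes imaged by fluorescence microscopy.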"}, "[6]": {"biological_target": "26S proteasome (Homo sapiens) (UniProt Q99460+P49721+P20618+P28074+P28062+P28065+P28072+O00487+P25786+P25787+P25788+P25789+P28066+P60900+O14818+Q8TAA3+P40306+A5LHX3+P49720+P28070+Q99436+Q16186+P35998+P62191+P43686+P62333+P17980+P62195+Q13200+O43242+O00232+O00231+Q15008+P51665+Q9UNM6+P55036+P48556+P60896)", "test": "Inhibition of human 26S proteasome using suc-LLVY-AMC as substrate up to 40 mins by fluorescence assay", "format": "protein-complex assay", "how_it_was_run": "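Purified human 26S proteasomes incubated with compound and fluorogenic substrate suc-LLVY-AMC. Substrate hydrolysis followed as AMC fluorescence (RFU) over time.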"}, "HeLa [7]": {"test_system": "HeLa", "test": "Inhibition of autophagic flux in human HeLa cells assessed as increase in LC3-2 level at 100 to 200 uM after 4 to 12 hrs by immunoblot analysis"}, "HeLa [8]": {"test_system": "HeLa", "test": "Inhibition of autophagic flux in human HeLa cells assessed as reduction in autolysosome formation by measuring increase in LC3-2 level at 200 uM after 8 hrs in presence of BafA1 by immunoblot analysis", "format": "functional, cell-based", "how_it_was_run": "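HeLa cells grown in normal DMEM to >90% confluence, washed with PBS, then cotreated for 8 h with compound (200 μM) plus bafilomycin A1 (100 nM) in DMEM, or under amino acid depletion in EBSS. Whole-cell RIPA lysates immunoblotted (SDS-PAGE, PVDF, milk block, HRP secondary, ECL); β-actin loading control.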"}, "HeLa [9]": {"test_system": "HeLa", "test": "Inhibition of autophagic flux in human HeLa cells assessed as increase in LC3-2 level at 100 to 200 uM after 4 to 12 hrs by immunoblot analysis", "format": "functional, cell-based", "how_it_was_run": "as §1"}}, "note": "Calls of active or inactive are those of the source. The rule behind the calls is not given here. Non-standard residues stand in square brackets, D forms with d. Residues, ends and D or L forms follow the SMILES beside them. *: point of attachment. Phe(ol) = N[C@H](CO)Cc1ccccc1; Isovaleryl = CC(C)CC(=O)*; Propionyl = CCC(=O)*; Butyryl = CCCC(=O)*", "data": [{"compound": "CCCC(=O)N[C@@H](Cc1ccccc1)C(=O)N[C@H](C(=O)N[C@H](CO)Cc1ccccc1)[C@@H](C)CC", "note": "(Butyryl-Phe-Ile-[Phe(ol)])", "values": [{"measurement": "Activity", "setting": "HeLa [1]", "value": "inactive"}, {"measurement": "inhibition", "setting": "HeLa [2]", "value": "Dose-dependent effect"}, {"measurement": "Activity", "setting": "HeLa [3]", "value": "inactive"}, {"measurement": "Activity", "setting": "HeLa [4]", "value": "inactive"}, {"measurement": "inhibition", "setting": "HeLa [5]", "value": "Active"}, {"measurement": "inhibition", "setting": "[6]", "value": "inactive"}, {"measurement": "inhibition", "setting": "HeLa [7]", "value": "Active"}, {"measurement": "inhibition", "setting": "HeLa [8]", "value": "inactive"}]}, {"compound": "CC[C@H](C)[C@H](NC(=O)[C@H](Cc1ccccc1)NC(=O)CC(C)C)C(=O)N[C@H](CO)Cc1ccccc1", "note": "(Isovaleryl-Phe-Ile-[Phe(ol)])", "values": [{"measurement": "LC3-II increase (active/not active)", "setting": "HeLa [9]", "value": "inactive"}]}, {"compound": "CC(C)CC(=O)N[C@@H](Cc1ccc(O)cc1)C(=O)N[C@H](C(=O)N[C@H](CO)Cc1ccccc1)C(C)C", "note": "(Isovaleryl-Tyr-Val-[Phe(ol)])", "values": [{"measurement": "LC3-II increase (active/not active)", "setting": "HeLa [9]", "value": "inactive"}]}, {"compound": "CC[C@H](C)[C@H](NC(=O)[C@H](Cc1ccc(O)cc1)NC(=O)CC(C)C)C(=O)N[C@H](CO)CCSC", "values": [{"measurement": "LC3-II increase (active/not active)", "setting": "HeLa [9]", "value": "inactive"}]}, {"compound": "CC(C)CC(=O)N[C@@H](Cc1ccccc1)C(=O)N[C@H](C(=O)N[C@H](CO)Cc1ccccc1)C(C)C", "note": "(Isovaleryl-Phe-Val-[Phe(ol)])", "values": [{"measurement": "Activity", "setting": "HeLa [1]", "value": "inactive"}, {"measurement": "inhibition", "setting": "HeLa [2]", "value": "Dose-dependent effect"}, {"measurement": "Activity", "setting": "HeLa [3]", "value": "inactive"}, {"measurement": "Activity", "setting": "HeLa [4]", "value": "inactive"}, {"measurement": "inhibition", "setting": "HeLa [5]", "value": "Active"}, {"measurement": "inhibition", "setting": "[6]", "value": "inactive"}, {"measurement": "inhibition", "setting": "HeLa [7]", "value": "Active"}, {"measurement": "inhibition", "setting": "HeLa [8]", "value": "inactive"}]}, {"compound": "CC[C@H](C)[C@H](NC(=O)[C@H](Cc1ccc(O)cc1)NC(=O)CC(C)C)C(=O)N[C@H](CO)Cc1ccccc1", "note": "(Isovaleryl-Tyr-Ile-[Phe(ol)])", "values": [{"measurement": "LC3-II increase (active/not active)", "setting": "HeLa [9]", "value": "inactive"}]}, {"compound": "CCC(=O)N[C@@H](Cc1ccc(O)cc1)C(=O)N[C@H](C(=O)N[C@H](CO)Cc1ccccc1)[C@@H](C)CC", "note": "(Propionyl-Tyr-Ile-[Phe(ol)])", "values": [{"measurement": "LC3-II increase (active/not active)", "setting": "HeLa [9]", "value": "inactive"}]}]}
